Experimental data as given in publication PMC4102938 (British Journal of Cancer, 2014).

What was measured:
CRM1 [1] = conditions: 24 h of incubation; ref Sun et al (2013); cited from earlier work
11 NSCLC cell lines = assay: MTT proliferation assay, 72 h, whole panel; type: cell-based; conditions: Homo sapiens, read-out: calculated IC50 values, range
Summary of the method: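 Eleven NSCLC lines (STR-verified) were grown in RPMI 1640 with 10% FBS and penicillin/streptomycin at 37 °C, 5% CO2. Cells were plated at 3 × 10^3 per well and exposed for 72 h to test compound at 0, 0.1, 1, 10, 100 or 1000 nM. Viability was read by MTT absorbance at 570 nm, and IC50 was taken from fitted dose-response curves.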

H1975 NSCLC xenografts [2] = assay: H1975 NSCLC xenograft tumour growth; type: in vivo; conditions: NOD/SCID mice, oral 10 mg kg^−1 thrice weekly for 4 weeks
Summary of the method: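 Seven-week-old male NOD/SCID mice were injected subcutaneously in both flanks with H1975 cells (1.0 × 10^7) in matrigel. Mice were randomised into two groups of five and dosed orally three times weekly for 4 weeks with vehicle (0.6% w/v aqueous Pluronic F-68) or test compound (10 mg kg−1), with Nutri-Cal given during therapy. Calipers were used three times weekly; volume = width² × length/2. Tumour weights were taken after 28 days.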

[3] = test system: PC14 cells, scramble vector control; assay: MTT growth assay, transient scramble control; type: cell-based; conditions: Homo sapiens, PC-14
[4] = test system: six NSCLC cell lines (A549, H460, H1975, PC14, H1299, and H23); assay: Cell cycle analysis by propidium iodide flow cytometry, six lines; type: cell-based, human; conditions: range over six NSCLC cell lines, 1 μM, 24 h
Summary of the method: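 A549, H460, H1975, PC14, H1299 and H23 were seeded at 50% confluency, left overnight, then exposed for 24 h to test compound (1 μM) or diluent control. DNA content was stained with propidium iodide, and cell-cycle phase distribution was determined by flow cytometry.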

six NSCLC cell lines = assay: Apoptosis, annexin V/propidium iodide flow cytometry, six lines; type: cell-based, human; conditions: range over six NSCLC cell lines, 24 h
Summary of the method: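 Cells seeded at 50% confluency, incubated overnight, then given fresh medium with diluent control or test compound (1, 10, 100, 1000 nM) for 24 h. Cells were PBS-washed, trypsinized, resuspended in annexin-binding buffer at 1 × 10^6 cells per ml, and stained with annexin V plus propidium iodide. Analysed by flow cytometry; read-out is the percent annexin V/PI co-positive cells.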

CRM1 [5] = assay: Quantitative RT-PCR of CRM1 mRNA in treated cells; type: cell-based, human; conditions: H1975, KPT-330 10–1000 nM, 24 h
Summary of the method: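 H1975 cells were exposed for 24 h to test compound at 0, 10, 100 or 1000 nM. CRM1 mRNA was quantified by quantitative RT–PCR; experiments were done in triplicate and reported as mean±s.d.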

PC14 cells, shp73 = assay: MTT growth assay, transient p73 silencing; type: cell-based; conditions: Homo sapiens, PC-14
H1975 NSCLC xenografts [6] = assay: Immunohistochemistry of xenograft tumours; type: in vivo, NOD/SCID mice; conditions: end of treatment, 10 mg kg^−1 thrice weekly × 4 weeks
Summary of the method: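 At the end of the 28-day oral dosing, H1975 xenograft tumours were formalin-fixed, paraffin-embedded and cut at 5.0 μm. Peroxidase was quenched with 3% H2O2, sections blocked 1 h at room temperature in PBS with 3% normal serum, then probed overnight at 4 °C for Ki-67 or TUNEL. Detection used biotinylated secondary (1:200) plus avidin–biotin peroxidase. Three random ×200 fields were scored, counting 100 cells in triplicate; positives are given as % of total cells.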

CRM1 [7] = assay: Immunoblot of CRM1 protein in treated cells; type: cell-based, human; conditions: H1975 cell lysate, KPT-330 10–1000 nM, 24 h
Summary of the method: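 H1975 cells were treated 24 h with test compound at 0, 10, 100 or 1000 nM. Whole-cell lysates were prepared with a mammalian lysis reagent, protein was measured by BCA, and samples were run on SDS-PAGE and blotted to PVDF. Membranes were blocked 1 h in TBS/5% milk/0.5% Tween 20, incubated with primary antibody overnight at 4 °C, then HRP secondary for 1 h at room temperature. Detection was by chemiluminescence, with β-actin as reference and densitometry of bands.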

[8] = Body weight of treated mice; type: in vivo; conditions: NOD/SCID mice, oral 10 mg kg^−1 thrice weekly for 4 weeks
[9] = test system: H1975 cells stably carrying shp73; assay: MTT growth assay, p73-knockdown cells; type: cell-based; conditions: Homo sapiens, NCI-H1975, 72 h
Summary of the method: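 H1975 cells stably carrying a p73-targeting or scrambled shRNA were used, made by pLKO.1 lentiviral infection with polybrene for 16 h and puromycin selection for 3 days beginning 2 days after infection. Cells were cultured 3 days with test compound at 0, 1, 3, 10, 30, 100, 320 or 1000 nM. Growth was measured by MTT and IC50 derived. Data are three experiments in triplicate, mean±s.d.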

[10] = test system: H1975 cells stably carrying scramble vector; assay: MTT growth assay, scrambled shRNA control cells; type: cell-based, human
Summary of the method: (§1)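 H1975 cells stably carrying a CRM1-targeting or scrambled shRNA were used, made by pLKO.1 lentiviral infection with polybrene for 16 h and puromycin selection for 3 days starting 2 days post-infection. Cells were cultured 72 h across a cisplatin series up to 10 μg ml−1. Growth was measured by MTT and IC50 derived. Data are three experiments in triplicate, mean±s.d.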

[11] = Peripheral blood analysis after 28-day treatment; type: in vivo, NOD/SCID mice
Summary of the method: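 H1975-xenografted male NOD/SCID mice (five per group) were given vehicle (0.6% w/v aqueous Pluronic F-68) or test compound orally, 10 mg kg−1 three times weekly for 4 weeks. After the 28-day treatment, peripheral blood was analysed for white cells, neutrophils, platelets and haematocrit, and serum for albumin, alkaline phosphatase, ALT and creatinine.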

[12] = test system: H1975 cells stably containing shCRM1; assay: MTT growth assay, CRM1-knockdown cells; type: cell-based, human; conditions: H1975 shCRM1, cisplatin 72 h
Summary of the method: as §1

**Q.** Which “reversibility of binding to CRM1” value (CRM1 [1]) does the source give for `CCC(=C/[C@H](C)C/C=C/C(C)=C/[C@@H](C)C(=O)[C@@H](C)[C@H](O)[C@@H](C)C/C(C)=C/C(=O)O)/C=C/[C@@H]1OC(=O)C=C[C@@H]1C` [LMB, Leptomycin B] here?
**A.** not reversible

**Q.** Which IC50 (11 NSCLC cell lines) does the source give for `O=C(/C=C\n1cnc(-c2cc(C(F)(F)F)cc(C(F)(F)F)c2)n1)NNc1cnccn1` [KPT-330] here?
**A.** 25 to 995 nM

**Q.** What about the “tumour growth compared with vehicle-treated controls” value (H1975 NSCLC xenografts [2]) of the same molecule?
**A.** mark inhibition

**Q.** What about the IC50 [3] of the same molecule?
**A.** 197 nM

**Q.** And the “G1 cell cycle, range” value [4]?
**A.** 56–82%

**Q.** And the “G2/M phase, range” value [4]?
**A.** 2–20%

**Q.** And the “S phase, range” value [4]?
**A.** 8–20%

**Q.** And the “range of apoptosis induced (annexin V/propidium iodide co-positive cells)” value (six NSCLC cell lines)?
**A.** 22–54%

**Q.** And the “CRM1 mRNA levels” value (CRM1 [5])?
**A.** no significant change

**Q.** And the IC50 (PC14 cells, shp73)?
**A.** 318 nM

**Q.** And the “Ki-67-positive cells in tumour tissue” value (H1975 NSCLC xenografts [6])?
**A.** decreased

**Q.** And the “percent of TUNEL-positive cells in tumour tissue” value (H1975 NSCLC xenografts [6])?
**A.** increased

**Q.** And the “protein levels of CRM1 (western blot)” value (CRM1 [7])?
**A.** dose-dependent decrease

**Q.** And the “effect on body weight compared with the vehicle group” value [8]?
**A.** did not have a significant effect

**Q.** What about the “mean relative body weight compared with mean starting weight” value [8] of the same molecule?
**A.** 105%

**Q.** What about the IC50 [9] of the same molecule?
**A.** > 1000 nM

**Q.** And the IC50 ([10]; Homo sapiens, NCI-H1975, 72 h)?
**A.** 98 nM

**Q.** What about the Neut ([11]; NOD/SCID mice, 10 mg kg^−1 thrice weekly × 4 weeks, mean±s.d., range 0.15–7.9) of the same molecule?
**A.** 1.26±0.5 × 1000 per μl

**Q.** What about the CREAT ([11]; NOD/SCID mice, 10 mg kg^−1 thrice weekly × 4 weeks, mean±s.d., range 0.2–0.9) of the same molecule?
**A.** 0.062 ± 0.01 mg/dL

**Q.** What about the WBC ([11]; NOD/SCID mice, 10 mg kg^−1 thrice weekly × 4 weeks, mean±s.d., range 2.9–20.9) of the same molecule?
**A.** 4.0±0.3 × 1000 per μl

**Q.** What about the ALT ([11]; NOD/SCID mice, 10 mg kg^−1 thrice weekly × 4 weeks, mean±s.d., range 17–77) of the same molecule?
**A.** 46.2±10.2 U l^−1

**Q.** And the Alb ([11]; NOD/SCID mice, 10 mg kg^−1 thrice weekly × 4 weeks, mean±s.d., range 25–30)?
**A.** 36.5 ± 0.6 g/L

**Q.** What about the HCT ([11]; NOD/SCID mice, 10 mg kg^−1 thrice weekly × 4 weeks, mean±s.d., range 34–53) of the same molecule?
**A.** 46.2±7.5%

**Q.** What about the ALP ([11]; NOD/SCID mice, 10 mg kg^−1 thrice weekly × 4 weeks, mean±s.d., range 35–96) of the same molecule?
**A.** 96±18 U l^−1

**Q.** What about the PLT ([11]; NOD/SCID mice, 10 mg kg^−1 thrice weekly × 4 weeks, mean±s.d., range 685–1436) of the same molecule?
**A.** 786±180 × 1000 per μl

**Q.** And the “total white blood cells, neutrophils, platelet counts, haematocrit, serum albumin, alkaline phosphatase, ALT and creatinine compared with vehicle group” value ([11]; peripheral blood after the 28-day treatment)?
**A.** no significant alterations

**Q.** With `N.N.[Cl][Pt][Cl]` [cisplatin, reference compound] as the molecule, how does the IC50 [12] read?
**A.** 1.62 µg/mL

**Q.** What about the IC50 ([10]; H1975 scramble, cisplatin 72 h, MTT) of the same molecule?
**A.** 8.1 µg/mL
